For one assay, the species on record is Homo sapiens. Put plainly: In vitro inhibition of histamine release from human basophils. The assay is classed as functional, organism-based.
Conditions: not given
The gist of the method:
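Human basophils separated from leukocytes were incubated with test compound, then challenged with anti-IgE or antigen (Lichtenstein method). Histamine release was measured against controls and blanks. IC50 is the concentration lowering histamine release by 50%.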
In general, IC50 refers to the concentration that gives 50% inhibition. A higher IC50 goes with a need for much substance. `c1cc(Nc2nccc(-c3ccncc3)n2)cc(-n2ccnc2)c1` yielded an IC50 of 3900 nM.
As for `FC(F)(F)c1cccc(Nc2nccc(-c3ccccn3)n2)c1` [listing 1 of 2 here], 2900 nM corresponded to half-maximal inhibition (IC50).
Still for that read-out and setting: for `FC(F)(F)c1cccc(Nc2nccc(-c3cccnc3)n2)c1` [listing 1 of 2 here] the value was 700 nM.
The same measure, in the same setting: the same measure for `FC(F)(F)c1cccc(Nc2nccc(-c3cccnc3)n2)c1` [listing 2 of 2 here]: 2100 nM; for `FC(F)(F)c1cccc(Nc2nccc(-c3ccccn3)n2)c1` [listing 2 of 2 here]: 400 nM.

The assay is the same for the next values; noted with them: Homo sapiens.
The compound `COc1ccc(Nc2nccc(-c3cc[n+](C)cc3)n2)cc1` had an IC50 of 33300 nM.
The same measure, in the same setting: the same measure for `NS(=O)(=O)c1cccc(Nc2nccc(-c3cccnc3)n2)c1`: 200 nM.
On the same count and under the same terms, for `CCc1ccc(Nc2nccc(-c3ccccn3)n2)cc1` the value was 2100 nM.
`c1cncc(-c2ccnc(Nc3cccc(-n4ccnc4)c3)n2)c1` displayed an IC50 of 200 nM.
Same read-out and setting: the same measure for `CC1CCN(c2ccc(Nc3nccc(-c4cccnc4)n3)cc2)CC1`: 500 nM.
`NS(=O)(=O)c1cccc(Nc2nccc(-c3ccncc3)n2)c1`: it took 500 nM to reach half-maximal inhibition (IC50).
The same measure, in the same setting: the same measure for `COc1cccc(Nc2nccc(-c3ccccn3)n2)c1`: 200 nM; for `Cc1cc(-c2ccncc2)nc(Nc2ccc(N(C)C)cc2)n1`: greater than 24000 nM.
In turn, `CC(=O)Nc1cccc(Nc2nccc(-c3ccccn3)n2)c1` yielded an IC50 of 300 nM.
`CCc1ccc(Nc2nccc(-c3cc(C)oc3C)n2)cc1` showed an IC50 of 19200 nM.
For `CC1CCN(c2cccc(Nc3nccc(-c4cccnc4)n3)c2)CC1`, 1200 nM corresponded to half-maximal inhibition (IC50).
Still for that read-out and setting: the same measure for `COc1cccc(Nc2nccc(-c3ccc(C)o3)n2)c1`: 1500 nM; for `NS(=O)(=O)c1ccc(Nc2nccc(-c3ccccn3)n2)cc1`: 4600 nM.
Compound `CC(=O)c1ccc(Nc2nccc(-c3cccnc3)n2)cc1` gave an IC50 of 800 nM.
Still for that read-out and setting: the same measure for `CCN(CC)CCOc1ccc(Nc2nccc(-c3ccco3)n2)cc1`: 1300 nM.
The same measure, in the same setting: the same measure for `COc1ccccc1Nc1nccc(-c2cccnc2)n1`: 9800 nM; for `Cc1cccc(Nc2nccc(-c3cc(C)oc3C)n2)c1`: 28500 nM; for `c1ccc(Nc2nccc(-c3ccco3)n2)cc1`: 32000 nM.
`Cc1ccc(-c2ccnc(Nc3cccc(N(C)C)c3)n2)s1`: the midpoint of inhibition, the IC50, lay at 5700 nM.
Compound `CN(C)c1ccc(Nc2nccc(-c3ccsc3)n2)cc1` gave an IC50 of 2100 nM.
The same measure, in the same setting: for `Cc1cccc(Nc2nccc(-c3cccs3)n2)c1` the value was 300 nM; for `Cc1cc(-c2ccnc(Nc3ccccc3)n2)c(C)o1`, 2000 nM; for `COc1cccc(Nc2nc(C)cc(-c3ccncc3)n2)c1`, greater than 24000 nM.
On the same count and under the same terms, the same measure for `CC1CCN(c2ccc(Nc3nccc(-c4ccccn4)n3)cc2)CC1`: 1900 nM; for `Cc1cccc(Nc2nccc(-c3ccco3)n2)c1`: 2100 nM; for `Fc1cccc(Nc2nccc(-c3ccccn3)n2)c1`: 1000 nM.
`Cc1ccsc1-c1ccnc(Nc2ccc(N(C)C)cc2)n1` came in with an IC50 of 1800 nM.
`CN(c1ccccc1)c1nccc(-c2ccncc2)n1` came in with an IC50 greater than 24000 nM.
Same read-out and setting: the same measure for `Oc1ccc(Nc2nccc(-c3ccncc3)n2)cc1`: 3300 nM.
On the same count and under the same terms, the same measure for `c1ccc(Nc2nccc(-c3ccncc3)n2)cc1`: 900 nM; for `CC1CCN(c2cccc(Nc3nccc(-c4cccs4)n3)c2)CC1`: 3500 nM.
The same measure, in the same setting: for `NS(=O)(=O)c1ccc(Nc2nccc(-c3cccnc3)n2)cc1` the value was 200 nM; for `CN(C)c1ccc(Nc2nccc(-c3ccccn3)n2)cc1`, 3300 nM; for `COc1cccc(Nc2nccc(-c3cccs3)n2)c1`, 900 nM.
Regarding `CCc1cccc(Nc2nccc(-c3ccccn3)n2)c1`, the IC50 is 1400 nM.
Still for that read-out and setting: for `Cc1cc(C)cc(Nc2nccc(-c3ccccn3)n2)c1` the value was 100 nM; for `CC(=O)Nc1cccc(Nc2nccc(-c3cccnc3)n2)c1`, 3600 nM.
In the case of `COc1cccc(Nc2nccc(-c3cc(C)oc3C)n2)c1`, the IC50 stood at 5800 nM.
On the same count and under the same terms, the same measure for `CCc1cccc(Nc2nccc(-c3ccsc3)n2)c1`: 1100 nM.
Same read-out and setting: the same measure for `CC(=O)c1cccc(Nc2nccc(-c3cccnc3)n2)c1`: 4100 nM; for `Cc1cn(-c2ccc(Nc3nccc(-c4ccncc4)n3)cc2)cn1`: greater than 3000 nM; for `c1cc(Nc2nccc(-c3cccs3)n2)cc(-n2ccnc2)c1`: 300 nM.
On the same count and under the same terms, for `CC1CCN(c2ccc(Nc3nccc(-c4cccs4)n3)cc2)CC1` the value was 400 nM; for `COc1cccc(Nc2nccc(-c3cccnc3)n2)c1`, 300 nM; for `COc1cccc(Nc2nccc(-c3ccc(C)s3)n2)c1`, 2300 nM.
In turn, `c1cc(Nc2nccc(-c3ccncc3)n2)cc(OCCn2ccnc2)c1` yielded an IC50 of 200 nM.
`CC1CCN(C(=O)COc2ccc(Nc3nccc(-c4ccncc4)n3)cc2)CC1` yielded an IC50 of 300 nM.
Same read-out and setting: for `COc1cccc(Nc2nccc(-c3ccco3)n2)c1` the value was 400 nM.
Compound `COc1ccc(Nc2nccc(-c3cccs3)n2)cc1` registered an IC50 of 3900 nM.
The same measure, in the same setting: for `c1ccc(Nc2nccc(-c3c[nH]c4ccccc34)n2)cc1` the value was 3000 nM; for `c1cc(Nc2nccc(-c3ccco3)n2)cc(-n2ccnc2)c1`, 800 nM; for `CC(=O)Nc1ccc(Nc2nccc(-c3ccccn3)n2)cc1`, 1500 nM.
Regarding `COc1ccc(Nc2nccc(-c3ccccn3)n2)cc1`, the IC50 was 8300 nM.
On the same count and under the same terms, for `CC1CCN(c2ccc(Nc3nccc(-c4ccco4)n3)cc2)CC1` the value was 1800 nM.
In the case of `Cc1cccc(Nc2nccc(-c3c[nH]c4ccccc34)n2)c1`, half-maximal inhibition (IC50) required 2200 nM.
Same read-out and setting: the same measure for `c1ccc(Nc2nccc(-c3cccnc3)n2)cc1`: 900 nM; for `CC1CCN(c2ccc(Nc3nccc(-c4ccncc4)n3)cc2)CC1`: 600 nM.
Same read-out and setting: the same measure for `CCN(CC)CCOc1ccccc1Nc1nccc(-c2cccnc2)n1`: greater than 6000 nM; for `c1cc(Nc2nccc(-c3cccnc3)n2)cc(OCCn2ccnc2)c1`: 100 nM.
On the same count and under the same terms, the same measure for `Cc1cc(-c2ccco2)nc(Nc2ccccc2)n1`: 17700 nM; for `Cc1cccc(Nc2nccc(-c3ccsc3)n2)c1`: 3800 nM.
As to `c1cc(Nc2nccc(-c3cccs3)n2)cc(OCCn2ccnc2)c1`, it took 100 nM to reach half-maximal inhibition (IC50).
`c1cncc(-c2ccnc(Nc3ccc(-n4ccnc4)cc3)n2)c1` returned an IC50 of 1300 nM.
The same measure, in the same setting: the same measure for `Cc1cccc(Nc2nccc(-c3ccccn3)n2)c1`: 700 nM.
For the compound `CN(C)c1ccc(Nc2nccc(-c3cccs3)n2)cc1`, the IC50 amounted to 900 nM.
For the compound `CCc1ccc(Nc2nccc(-c3ccnc4ccccc34)n2)cc1`, the IC50 is 4000 nM.
With `CN(C)c1ccc(Nc2nccc(-c3ccco3)n2)cc1`, half-maximal inhibition (IC50) required 1900 nM.
Take `CCOC(=O)c1cccc(Nc2nccc(-c3cccnc3)n2)c1`: the midpoint of inhibition, the IC50, lay at 10500 nM.
Same read-out and setting: the same measure for `NS(=O)(=O)c1ccc(Nc2nccc(-c3ccncc3)n2)cc1`: 5100 nM; for `c1ccc(-c2ccnc(Nc3ccc(-n4ccnc4)cc3)n2)nc1`: 1400 nM.
Same read-out and setting: for `CNc1ccc(Nc2nccc(-c3ccccn3)n2)cc1` the value was 1400 nM; for `CN(C)c1ccc(Nc2nccc(-c3cccnc3)n2)cc1`, 2800 nM; for `Cc1cc(C)cc(Nc2nc(C)cc(-c3ccco3)n2)c1`, greater than 24000 nM.
On the same count and under the same terms, for `Cc1cc(C)cc(Nc2nc(C)cc(-c3ccccn3)n2)c1` the value was greater than 24000 nM; for `CC(=O)Nc1ccc(Nc2nccc(-c3ccncc3)n2)cc1`, 5300 nM.
`Fc1cccc(F)c1Nc1nccc(-c2cccnc2)n1` registered an IC50 of 21000 nM.
For `Nc1ccc(Nc2nccc(-c3cccnc3)n2)cc1`, half-maximal inhibition (IC50) required 2800 nM.
The same measure, in the same setting: the same measure for `CC(=O)N(C)c1ccc(Nc2nccc(-c3ccccn3)n2)cc1`: 1800 nM; for `c1ccc(-c2nccc(-c3ccncc3)n2)cc1`: 13900 nM; for `CCN(CC)CCOc1cccc(Nc2nccc(-c3ccco3)n2)c1`: 1400 nM.
`Cc1cccc(Nc2nccc(-c3ccncc3)n2)c1` registered a concentration for half-maximal inhibition (IC50) of 8800 nM.
As to `CN(C)c1cccc(Nc2nccc(-c3cccs3)n2)c1`, the IC50 turned out to be 2400 nM.
Compound `CCc1cccc(Nc2nccc(-c3ccco3)n2)c1` showed an IC50 of 9700 nM.
`Cc1cc(C)cc(Nc2nccc(-c3cc(C)oc3C)n2)c1` came in with an IC50 of 4100 nM.
In turn, `Cc1ccc(Nc2nccc(-c3ccccn3)n2)cc1C` had an IC50 of 5900 nM.
On the same count and under the same terms, for `CCOC(=O)C(=O)N(c1ccccc1)c1nccc(-c2ccncc2)n1` the value was 2200 nM.
`CN(C)c1cccc(Nc2nccc(-c3ccccn3)n2)c1` had an IC50 of 400 nM.
`Cc1cc(C)cc(Nc2ncc(C)c(-c3cccnc3)n2)c1` gave an IC50 greater than 24000 nM.
Compound `CN(C)c1cccc(Nc2nccc(-c3cccnc3)n2)c1` came in with an IC50 of 1800 nM.
In turn, `c1ccc(Nc2nccc(-c3cccs3)n2)cc1` gave an IC50 of 31700 nM.
Still for that read-out and setting: for `c1cc(-c2ccnc(Nc3ccc(-n4ccnc4)cc3)n2)ccn1` the value was 7600 nM; for `CCOC(=O)c1cccc(Nc2nccc(-c3ccccn3)n2)c1`, 3000 nM; for `Cc1cccc(Nc2nccc(-c3ccc(C)s3)n2)c1`, 1400 nM.
Take `Cc1cc(-c2ccccn2)nc(Nc2ccc(N(C)C)cc2)n1`: the IC50 is 31900 nM.
The same measure, in the same setting: for `Cc1cc(-c2ccco2)nc(Nc2ccc(N(C)C)cc2)n1` the value was 5900 nM; for `CN(C)CCCOc1ccc(Nc2nccc(-c3cccnc3)n2)cc1`, 600 nM.
Still for that read-out and setting: for `c1coc(-c2ccnc(Nc3ccc(-n4ccnc4)cc3)n2)c1` the value was 2200 nM; for `CCN(CC)CCOc1cccc(Nc2nccc(-c3ccncc3)n2)c1`, 600 nM; for `Cc1cc(-c2ccncc2)nc(Nc2cccc(N(C)C)c2)n1`, greater than 24000 nM.
`COc1ccc(N(C)c2nccc(-c3ccncc3)n2)cc1` yielded an IC50 greater than 24000 nM.
`CC(C)N(CCOc1ccc(Nc2nccc(-c3cccnc3)n2)cc1)C(C)C` had an IC50 of 4600 nM.
Same read-out and setting: for `CCc1ccc(Nc2nccc(-c3cnccn3)n2)cc1` the value was 1900 nM.
Still for that read-out and setting: the same measure for `c1ccc(-c2ccnc(Nc3cccc(OCCn4ccnc4)c3)n2)nc1`: 400 nM; for `COc1ccc(Nc2nccc(-c3cccnc3)n2)cc1`: 1700 nM.
Compound `Fc1ccc(Nc2nccc(-c3ccncc3)n2)cc1` displayed an IC50 of 1900 nM.
Same read-out and setting: the same measure for `Cc1cc(C)cc(Nc2nccc(-c3cccs3)n2)c1`: 4300 nM.

The values above are taken from ChEMBL document CHEMBL1126800, “Preparation of substituted N-phenyl-4-aryl-2-pyrimidinamines as mediator release inhibitors” (J Med Chem, 1993).
